Experimental data reported in ChEMBL document CHEMBL1149315, “Insertion of an aspartic acid moiety into cyclic pseudopeptides: synthesis and biological characterization of potent antagonists for the human Tachykinin NK-2 receptor” (J Med Chem, 2004).
Activity calls are given as the source filed them.

What was measured:
Substance-K receptor = target: T1, Substance-K receptor (Homo sapiens, UniProt P21452); test: Displacement of [125I]neurokinin A from human NK2 receptor expressed in CHOK1 cells; assay type: cell-based, CHO-K1
T1 sequence (P21452 whole entry): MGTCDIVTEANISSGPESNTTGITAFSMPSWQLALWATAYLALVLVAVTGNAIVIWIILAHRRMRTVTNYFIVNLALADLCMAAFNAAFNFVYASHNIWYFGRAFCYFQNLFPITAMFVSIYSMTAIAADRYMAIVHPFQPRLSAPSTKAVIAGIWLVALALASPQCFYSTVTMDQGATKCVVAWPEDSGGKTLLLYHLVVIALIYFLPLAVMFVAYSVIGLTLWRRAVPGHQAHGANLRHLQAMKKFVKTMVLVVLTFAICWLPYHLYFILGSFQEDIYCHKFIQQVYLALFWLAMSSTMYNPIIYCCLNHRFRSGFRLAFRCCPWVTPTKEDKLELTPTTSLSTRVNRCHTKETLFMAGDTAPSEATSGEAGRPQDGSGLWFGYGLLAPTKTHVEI
How it was run: (§1)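 Competition binding was run on membranes of cells stably transfected with the human receptor: U-373MG for NK-1, CHO-K1 for NK-2 and NK-3. NK-1 used [3H][Sar9]SP sulfone at 1.2 nM. Affinity is given as pKi (−log Ki).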

[1] = target: T2, Substance-K receptor (Oryctolagus cuniculus) (UniProt P79218); test: Antagonist activity at NK2 receptor in rabbit pulmonary artery assessed as effect on neurokinin A-induced mechanical activity; assay type: functional; conditions: filed as antagonist
T2 sequence (whole entry): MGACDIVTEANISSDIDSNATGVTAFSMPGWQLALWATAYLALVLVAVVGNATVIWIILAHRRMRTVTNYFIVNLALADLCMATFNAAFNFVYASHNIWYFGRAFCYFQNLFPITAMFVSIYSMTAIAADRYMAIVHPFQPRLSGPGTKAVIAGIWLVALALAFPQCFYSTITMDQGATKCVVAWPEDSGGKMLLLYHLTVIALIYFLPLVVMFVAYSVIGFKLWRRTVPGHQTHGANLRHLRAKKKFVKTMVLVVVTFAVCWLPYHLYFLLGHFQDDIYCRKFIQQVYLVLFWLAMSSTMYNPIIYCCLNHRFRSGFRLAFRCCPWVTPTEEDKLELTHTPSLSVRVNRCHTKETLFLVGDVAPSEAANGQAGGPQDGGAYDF
How it was run: (§2)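 Isolated smooth muscle strips were held in oxygenated (96% O2/4% CO2) Krebs–Henseleit at NaCl 119, NaHCO3 25, KH2PO4 1.2, MgSO4 1.5, CaCl2 2.5, KCl 4.7 and glucose 11 mM. Cumulative agonist concentration–response curves were run after 15 min antagonist incubation. pKB = log(dose ratio − 1) − log[antagonist], as the mean of individual values.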

[2] = target: T3, Substance-K receptor (Rattus norvegicus) (UniProt P16610); test: Antagonist activity at NK2 receptor in rat urinary bladder assessed as effect on beta-Ala8]NKA(4-10)-induced mechanical activity; assay type: functional; conditions: filed as antagonist; how it was run: as §2
T3 sequence (whole entry): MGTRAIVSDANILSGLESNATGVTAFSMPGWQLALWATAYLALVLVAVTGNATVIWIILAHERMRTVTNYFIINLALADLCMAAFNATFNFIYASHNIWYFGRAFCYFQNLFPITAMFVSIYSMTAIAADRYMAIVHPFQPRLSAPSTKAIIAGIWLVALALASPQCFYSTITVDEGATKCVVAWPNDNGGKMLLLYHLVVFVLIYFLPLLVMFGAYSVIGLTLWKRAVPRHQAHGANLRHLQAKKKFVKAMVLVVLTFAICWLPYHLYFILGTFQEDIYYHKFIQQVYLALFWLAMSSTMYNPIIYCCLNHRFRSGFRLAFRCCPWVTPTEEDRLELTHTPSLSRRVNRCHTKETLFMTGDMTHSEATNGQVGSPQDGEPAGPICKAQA

[3] = target: Substance-P receptor (Cavia porcellus) (UniProt P30547); test: Antagonist activity at NK1 receptor in guinea pig ileum assessed as effect on substance P methyl ester-induced mechanical activity; assay type: functional, tissue-based; how it was run: as §2
Substance-P receptor (Cavia porcellus), sequence (P30547 whole entry): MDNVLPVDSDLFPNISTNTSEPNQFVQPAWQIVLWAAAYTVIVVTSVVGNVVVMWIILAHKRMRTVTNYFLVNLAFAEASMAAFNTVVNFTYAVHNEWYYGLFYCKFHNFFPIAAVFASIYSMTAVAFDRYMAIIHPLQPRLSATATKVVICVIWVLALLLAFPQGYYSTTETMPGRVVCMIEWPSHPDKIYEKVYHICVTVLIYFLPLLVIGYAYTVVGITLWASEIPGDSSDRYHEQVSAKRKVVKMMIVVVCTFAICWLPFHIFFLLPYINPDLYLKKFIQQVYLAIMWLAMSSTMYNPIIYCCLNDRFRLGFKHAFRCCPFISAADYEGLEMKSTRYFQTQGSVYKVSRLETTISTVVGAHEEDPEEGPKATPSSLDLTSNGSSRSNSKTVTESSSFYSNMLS

[4] = target: T4, Neuromedin-K receptor (Cavia porcellus) (UniProt P30098); test: Antagonist activity at NK3 receptor in guinea pig ileum assessed as effect on senktide-induced mechanical activity; assay type: functional, tissue-based; conditions: filed as antagonist
T4 sequence (whole entry): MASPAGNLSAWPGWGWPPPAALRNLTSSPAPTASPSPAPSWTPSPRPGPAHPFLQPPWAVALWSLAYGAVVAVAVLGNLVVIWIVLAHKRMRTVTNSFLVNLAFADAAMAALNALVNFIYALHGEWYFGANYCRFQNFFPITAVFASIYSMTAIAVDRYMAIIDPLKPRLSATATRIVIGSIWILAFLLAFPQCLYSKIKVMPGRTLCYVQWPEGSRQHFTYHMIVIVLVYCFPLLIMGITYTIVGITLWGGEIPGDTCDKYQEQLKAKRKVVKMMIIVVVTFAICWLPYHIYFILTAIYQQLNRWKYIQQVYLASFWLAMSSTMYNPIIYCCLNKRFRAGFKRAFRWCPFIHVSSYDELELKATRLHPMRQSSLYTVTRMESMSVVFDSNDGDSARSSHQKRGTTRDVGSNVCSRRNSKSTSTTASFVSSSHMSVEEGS

Substance-P receptor = Substance-P receptor (Homo sapiens, UniProt P25103); test: Displacement of [3H][Sar9]SP sulfone from human NK1 receptor expressed in U373MG cells; assay type: cell-based, U-373MG ATCC; how it was run: as §1
Substance-P receptor, sequence (P25103 whole entry): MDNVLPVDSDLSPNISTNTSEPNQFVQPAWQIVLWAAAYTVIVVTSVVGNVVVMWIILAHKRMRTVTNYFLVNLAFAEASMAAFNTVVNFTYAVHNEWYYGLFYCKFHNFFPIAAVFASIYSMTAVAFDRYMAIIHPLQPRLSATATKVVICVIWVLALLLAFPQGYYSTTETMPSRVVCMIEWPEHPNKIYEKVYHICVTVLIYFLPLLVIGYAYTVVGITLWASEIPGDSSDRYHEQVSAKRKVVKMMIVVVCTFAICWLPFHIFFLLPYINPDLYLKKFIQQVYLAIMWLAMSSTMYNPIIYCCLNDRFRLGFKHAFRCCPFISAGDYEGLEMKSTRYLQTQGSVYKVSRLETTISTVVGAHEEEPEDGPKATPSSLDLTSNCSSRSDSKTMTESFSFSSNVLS

Neuromedin-K receptor = target: T5, Neuromedin-K receptor (Homo sapiens, UniProt P29371); test: Displacement of [125I][MePhe7]NKB from human NK3 receptor expressed in CHOK1 cells; assay type: cell-based, CHO-K1; how it was run: as §1
T5 sequence (P29371 whole entry): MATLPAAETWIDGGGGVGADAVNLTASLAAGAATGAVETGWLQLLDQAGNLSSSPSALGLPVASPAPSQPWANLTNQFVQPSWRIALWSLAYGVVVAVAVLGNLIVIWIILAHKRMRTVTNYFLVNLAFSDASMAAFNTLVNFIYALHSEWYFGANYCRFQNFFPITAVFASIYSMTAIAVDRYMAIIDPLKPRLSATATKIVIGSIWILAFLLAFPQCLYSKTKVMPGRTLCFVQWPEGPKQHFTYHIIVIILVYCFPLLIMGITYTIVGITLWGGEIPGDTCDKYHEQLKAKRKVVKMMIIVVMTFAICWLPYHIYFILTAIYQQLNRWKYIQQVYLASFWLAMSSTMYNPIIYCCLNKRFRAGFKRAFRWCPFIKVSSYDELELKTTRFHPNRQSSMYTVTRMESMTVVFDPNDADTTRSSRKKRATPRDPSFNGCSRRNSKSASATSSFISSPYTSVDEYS

Cavia porcellus [5] = test: Inhibition of [beta-Ala8]NKA(4-10)-induced bronchoconstriction in anesthetized Dunkin Hartley guinea pig at 100 nmol/kg, it relative to control; assay type: functional, organism-based; conditions: 10 nmol/kg, in the assay text read “10 nmol/kg” for “100 nmol/kg”
How it was run: (§3)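 Male Dunkin Hartley guinea pigs (350–400 g) were anesthetized with urethane 1.5 g/kg sc, kept at 36 °C and ventilated at 60 strokes/min. After two reproducible control responses to agonist (1 nmol/kg iv, jugular vein), antagonist was given intratracheally near the bronchial bifurcation. Dosing was 5 and 30 min before challenge, with challenges repeated every 30 min up to 4 h. Bronchoconstriction = insufflation pressure rise over basal (mmHg), expressed as % inhibition of control.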

Cavia porcellus [6] = test: Inhibition of [beta-Ala8]NKA(4-10)-induced bronchoconstriction in intratracheally dosed anesthetized Dunkin Hartley guinea pig; assay type: functional; conditions: Trachea, inhaled or nasal; how it was run: as §3
Cavia porcellus [7] = test: Inhibition of [beta-Ala8]NKA(4-10)-induced bronchoconstriction in anesthetized Dunkin Hartley guinea pig at 10 nmol/kg, it relative to control; assay type: functional; how it was run: as §3

Row | SMILES | Ki (Substance-K receptor) | pKb [1] | pKb [2] | pKb [4] | also measured
1 | O=C1C[C@@H](N2CCNCC2)C(=O)NC[C@@H](Cc2ccccc2)NC(=O)[C@H](Cc2ccccc2)NC(=O)[C@H](Cc2c[nH]c3ccccc23)N1 | 1.58 nM (antagonist) | 7.7 | – | – | –
2 | NS(=O)(=O)N1CCN(CC(=O)N[C@@H]2CC(=O)N[C@@H](Cc3c[nH]c4ccccc34)C(=O)N[C@@H](Cc3ccccc3)C(=O)N[C@H](Cc3ccccc3)CNC2=O)CC1 | 0.1 nM (antagonist) | – | 9.5 | 5.9 | pKb [3]: < 5.5; Ki (Substance-P receptor): 200 nM (antagonist); Ki (Neuromedin-K receptor): 7940 nM (antagonist); Activity (Cavia porcellus [5]): Active; ED50 (Cavia porcellus [6]): 0.00027 µmol/kg
3 | O=C1C[C@@H](NC(=O)CN2CCC(N3CCOCC3)CC2)C(=O)NC[C@@H](Cc2ccccc2)NC(=O)[C@H](Cc2ccccc2)NC(=O)[C@H](Cc2c[nH]c3ccccc23)N1 | 0.158 nM (antagonist) | – | 9.7 | 6.4 | pKb ([3]; filed as antagonist): 7.5; Ki (Substance-P receptor): 126 nM (antagonist); Ki (Neuromedin-K receptor): 1260 nM (antagonist); inhibition in vivo at 0.01 µmol/kg (Cavia porcellus [7]): 80%; Activity (Cavia porcellus [5]): Active; ED50 (Cavia porcellus [6]): 0.00015 µmol/kg
4 | N[C@@H]1CC(=O)N[C@@H](Cc2c[nH]c3ccccc23)C(=O)N[C@@H](Cc2ccccc2)C(=O)N[C@H](Cc2ccccc2)CNC1=O | 2 nM (antagonist) | 7.9 | – | – | –
5 | O=C1C[C@H](NC2CCOCC2)C(=O)NC[C@@H](Cc2ccccc2)NC(=O)[C@H](Cc2ccccc2)NC(=O)[C@H](Cc2c[nH]c3ccccc23)N1 | 1 nM (antagonist) | 8.6 | – | – | –
6 | O=C1C[C@@H](NC2CCOCC2)C(=O)NC[C@@H](Cc2ccccc2)NC(=O)[C@H](Cc2ccccc2)NC(=O)[C@H](Cc2c[nH]c3ccccc23)N1 | 0.0631 nM (antagonist) | 9.2 | 9.1 | 6.4 | pKb ([3]; filed as antagonist): 6.1
7 | O=C1C[C@@H](N2CCCCC2)C(=O)NC[C@@H](Cc2ccccc2)NC(=O)[C@H](Cc2ccccc2)NC(=O)[C@H](Cc2c[nH]c3ccccc23)N1 | 1.58 nM (antagonist) | 8.2 | – | – | –
8 | O=C1C[C@@H](NC(=O)CN2CCC(N3CCCCC3)CC2)C(=O)NC[C@@H](Cc2ccccc2)NC(=O)[C@H](Cc2ccccc2)NC(=O)[C@H](Cc2c[nH]c3ccccc23)N1 | – | – | 9.2 | 5.8 | pKb ([3]; filed as antagonist): 6.8
9 | O=C1C[C@H](N2CCOCC2)C(=O)NC[C@@H](Cc2ccccc2)NC(=O)[C@H](Cc2ccccc2)NC(=O)[C@H](Cc2c[nH]c3ccccc23)N1 | – | 8.5 | 8.9 | – | –
10 | O=C1C[C@@H](N2CCOCC2)C(=O)NC[C@@H](Cc2ccccc2)NC(=O)[C@H](Cc2ccccc2)NC(=O)[C@H](Cc2c[nH]c3ccccc23)N1 | – | 8.9 | 9.2 | 6.1 | pKb ([3]; filed as antagonist): 6.2

The next lines start with results.

Row | Ki (Substance-K receptor) | pKb [1] | pKb [2] | pKb [4] | SMILES | also measured
11 | 0.158 nM (antagonist) | 8.1 | – | – | N[C@@H]1CC(=O)N[C@@H](Cc2c[nH]c3ccccc23)C(=O)N[C@@H](Cc2ccccc2)C(=O)N[C@H](Cc2ccc(Cl)c(Cl)c2)CNC1=O | –
12 | – | 8.1 | 8.1 | – | O=C1CCC(=O)N[C@@H](Cc2c[nH]c3ccccc23)C(=O)N[C@@H](Cc2ccccc2)C(=O)N[C@H](Cc2ccc(Cl)c(Cl)c2)CN1 | –
13 | 0.2 nM (antagonist) | 8.6 | 8.9 | – | N[C@H]1CC(=O)N[C@@H](Cc2c[nH]c3ccccc23)C(=O)N[C@@H](Cc2ccccc2)C(=O)N[C@H](Cc2ccc(Cl)c(Cl)c2)CNC1=O | –
14 | – | 7.5 | – | – | N[C@H]1CC(=O)N[C@@H](Cc2c[nH]c3ccccc23)C(=O)N[C@@H](Cc2ccccc2)C(=O)N[C@H](Cc2ccccc2)CNC1=O | –
15 | 15.8 nM (antagonist) | 7.2 | – | – | N[C@@H]1CC(=O)NC[C@@H](Cc2ccccc2)NC(=O)[C@H](Cc2ccccc2)NC(=O)[C@H](Cc2c[nH]c3ccccc23)NC1=O | –
16 | 0.251 nM (antagonist) | 8.4 | 8 | – | O=C1C[C@@H](N2CCOCC2)C(=O)NC[C@@H](Cc2ccc(Cl)c(Cl)c2)NC(=O)[C@H](Cc2ccccc2)NC(=O)[C@H](Cc2c[nH]c3ccccc23)N1 | –
